PMC2677757 (Drug metabolism and disposition: the biological fate of …, 2009)
In brackets after ≈: the same amount, converted by molar mass. Marks after values point to notes of the source that are not given here.

Legend:
[1] = molecular target: T1, rSULT1A1 (Rattus norvegicus, UniProt P17988); assay: Reversibility of the effect of GSSG on rSULT1A1 by reduction with DTT; type: biochemical; details: 25°C 1 hr pretreatment; 2-naphthol 250 μM, 4′-OH PCB 6 100 μM; mean and SD, n=3
[2] = molecular target: T2, rSULT2A3 (Rattus norvegicus, UniProt P22789); assay: Inhibition of rSULT2A3-catalyzed sulfation of DHEA; type: biochemical; details: for Inhibition of rSULT2A3 reached: DHEA as substrate, within solubility limits
T2 sequence (P22789 1-284): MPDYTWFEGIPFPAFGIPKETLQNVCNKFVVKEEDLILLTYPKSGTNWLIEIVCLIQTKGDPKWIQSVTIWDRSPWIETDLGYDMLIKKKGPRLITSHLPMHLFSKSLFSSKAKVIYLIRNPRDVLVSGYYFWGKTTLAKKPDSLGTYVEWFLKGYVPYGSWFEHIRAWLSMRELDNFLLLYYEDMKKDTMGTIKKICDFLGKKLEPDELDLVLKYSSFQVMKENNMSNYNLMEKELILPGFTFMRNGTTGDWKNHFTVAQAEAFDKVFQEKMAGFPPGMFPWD

[3] = Solubility of OHPCBs in the SULT assay buffer by light scattering at 400 nm; type: physicochemical
[4] = molecular target: T1, rSULT1A1; assay: Sulfation of OHPCBs by rSULT1A1 pretreated with GSH or GSSG; type: biochemical; details: for Sulfation at varying OHPCB concentrations, rSULT1A1 pretreated with 1 mM GSSG: Fig. 3B; for Substrate inhibition in both reduced and oxidized rSULT1A1-catalyzed reactions: 1 mM GSH or 1 mM GSSG pretreatment; for Sulfation by GSSG-pretreated rSULT1A1 compared with GSH-pretreated enzyme: 1 mM GSSG vs 1 mM GSH, Fig. 3A
How it was run: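 DTT was stripped from purified enzyme by gel filtration at 4°C, leaving less than 0.06 mM. Enzyme was held 1 h at 25°C under argon with 1 mM GSH or GSSG, and GSH was checked by DTNB. Assays used 0.75 μg enzyme, 0.25 M phosphate pH 7.0, 200 μM PAPS and no 2-mercaptoethanol, 6 min at 37°C. Test compound was 100 μM or varied. PAP formation was corrected by a no-compound blank, in duplicate or triplicate.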

[5] = tested on: hSULT2A1; details: ref Liu et al., 2006; cited from earlier work
[6] = molecular target: T1, rSULT1A1; assay: Inhibition of rSULT1A1-catalyzed sulfation of 2-naphthol; type: biochemical
[7] = molecular target: T1, rSULT1A1; assay: Assay of OHPCBs as potential substrates of rSULT1A1; type: biochemical; details: presence of reducing agents; within limits of solubility
How it was run: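 Recombinant rat SULT1A1 was expressed in E. coli at 29°C without IPTG and purified by PAP-agarose affinity with a PAP gradient in DTT-containing buffer. […] Substrate-dependent PAP formation was the read-out.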

[8] = 37 °C, pH 7, aqueous buffer, kinetic from dmso stock
[9] = 37°C, 0.25 M potassium phosphate pH 7.0, […] (v/v) acetone, 7.5 mM 2-mercaptoethanol, light scattering

T1 sequence (P17988 whole entry): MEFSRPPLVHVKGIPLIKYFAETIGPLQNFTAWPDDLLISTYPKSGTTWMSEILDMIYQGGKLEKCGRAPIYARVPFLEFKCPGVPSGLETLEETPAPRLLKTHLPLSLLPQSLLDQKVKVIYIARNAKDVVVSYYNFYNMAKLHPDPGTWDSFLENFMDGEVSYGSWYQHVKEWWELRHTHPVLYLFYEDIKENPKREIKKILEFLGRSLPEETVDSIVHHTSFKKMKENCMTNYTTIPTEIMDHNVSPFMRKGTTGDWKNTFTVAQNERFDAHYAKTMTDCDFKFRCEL

Structure (SMILES): Oc1ccc2ccccc2c1 [2-Naphthol]
- Rate of sulfation, rSULT1A1 pretreated with 1 mM GSSG [1]: 50.2±2.1 ^c nmoles of product/mg/min
- Rate of sulfation, rSULT1A1 pretreated with 5 mM DTT [1]: 38.3±4.7 nmoles of product/mg/min

Structure (SMILES): Oc1ccc(-c2ccc(Cl)cc2)c(Cl)c1 [4-OH PCB 8, 2,4′-Dichloro-biphenyl-4-ol]
- IC50 [2]: ~400 µM
- Solubility [3, 8]: ≥ 500 µM

Structure (SMILES): Oc1c(Cl)cc(-c2ccccc2)cc1Cl [4-OH PCB 14]
- Solubility [3, 9]: ≥1000 µM
- Sulfation at varying OHPCB concentrations, rSULT1A1 pretreated with 1 mM GSSG [4]: concentration-dependent sulfation

Structure (SMILES): Oc1c(Cl)cc(-c2ccccc2Cl)cc1Cl [4-OH PCB 34]
- Solubility [3, 9]: 300 µM (≈ 82.1 µg/mL)
- Substrate activity for hSULT2A1 [5]: good substrates

Structure (SMILES): Oc1ccc(-c2ccc(Cl)cc2)cc1 [4′-OH PCB 3]
- Solubility [3, 9]: 300 µM (≈ 61.4 µg/mL)

Structure (SMILES): Oc1ccc(-c2ccccc2Cl)cc1Cl [4′-OH PCB 6, 3,2′-Dichloro-biphenyl-4-ol]
- IC50 [6]: 22.7 µM
- Inhibition of rSULT2A3 reached [2]: less than 50%
- Rate of sulfation, rSULT1A1 pretreated with 1 mM GSSG [1]: 37.3±4.0 nmoles of product/mg/min
- Solubility [3, 8]: 250 µM (≈ 59.8 µg/mL)
- Sulfation at varying OHPCB concentrations, rSULT1A1 pretreated with 1 mM GSSG [4]: concentration-dependent sulfation

Structure (SMILES): Oc1ccc(-c2cc(Cl)ccc2Cl)cc1 [4′-OH PCB 9]
- Inhibition of rSULT2A3 reached [2]: full inhibition
- Solubility [3, 9]: 500 µM (≈ 120 µg/mL)
- Substrate inhibition in both reduced and oxidized rSULT1A1-catalyzed reactions [4]: presence of substrate inhibition
- Sulfation by GSSG-pretreated rSULT1A1 compared with GSH-pretreated enzyme [4]: only slightly increased
- Inhibition of hSULT2A1 [5]: potent inhibitor

Structure (SMILES): Oc1ccc(-c2ccc(Cl)c(Cl)c2)cc1 [4′-OH PCB 12]
- Solubility [3, 9]: ≥500 µM

Structure (SMILES): Oc1ccc(-c2ccc(Cl)cc2Cl)cc1Cl [4′-OH PCB 25]
- Solubility [3, 9]: 100 µM (≈ 27.4 µg/mL)

Structure (SMILES): Oc1ccc(-c2ccc(Cl)c(Cl)c2)c(Cl)c1 [4′-OH PCB 33, 2,3′,4′-Trichloro-biphenyl-4-ol]
- IC50 [6]: 26.2 µM
- Inhibition of rSULT2A3 reached [2]: less than 50%
- Solubility [3, 8]: 50 µM (≈ 13.7 µg/mL)
- Sulfation at varying OHPCB concentrations, rSULT1A1 pretreated with 1 mM GSSG [4]: concentration-dependent sulfation

Structure (SMILES): Oc1ccc(-c2ccc(Cl)c(Cl)c2)cc1Cl [4′-OH PCB 35]
- Solubility [3, 9]: 50 µM (≈ 13.7 µg/mL)
- Substrate inhibition with rSULT1A1 [7]: did not show substrate inhibition

Structure (SMILES): Oc1ccc(-c2cc(Cl)cc(Cl)c2)cc1Cl [4′-OH PCB 36]
- Inhibition of rSULT1A1 reached ([6]; 2-naphthol as substrate, up to full inhibition or limit of solubility): about 65%
- Solubility [3, 9]: 50 µM (≈ 13.7 µg/mL)

Structure (SMILES): Oc1c(Cl)cc(-c2ccc(Cl)cc2Cl)cc1Cl [4′-OH PCB 68]
- Solubility [3, 9]: 50 µM (≈ 15.4 µg/mL)
- Substrate activity for hSULT2A1 [5]: good substrates

Structure (SMILES): Oc1ccc(Cl)cc1-c1ccc(Cl)c(Cl)c1 [6′-OH PCB 35]
- Solubility [3, 9]: 100 µM (≈ 27.4 µg/mL)
- Substrate inhibition with rSULT1A1 [7]: did not show substrate inhibition
- Substrate inhibition in both reduced and oxidized rSULT1A1-catalyzed reactions [4]: absence of substrate inhibition
- Sulfation by GSSG-pretreated rSULT1A1 compared with GSH-pretreated enzyme [4]: only slightly increased
